Measurements gathered from unrelated publications.
Protocols differ between the studies behind these lines.
Cell line: MCF7
Read-out: cell growth or viability

Compound | assay | conditions | IC50
N.N.O=C([O-])C1(C(=O)[O-])CCC1.[Pt+2] | MTT | 96 h | > 100 µM
N[C@@H](Cc1ccc(N(CCCl)CCCl)cc1)C(=O)O | CCK-8 | 48 h | > 50 µM
CO[C@]1([C@@H]2CSC(=O)N2C)C[C@H]2C[C@@H](CC[C@H](C)/C=C\C=C\CC/C(C)=C\C(=O)O2)O1 | MTT | 72 h | 13.1 µM
CC1c2c(c3ccccc3oc2=O)Oc2ncn(N)c(=N)c21 (stereo not shown) | MTT | 72 h | > 75 µM
C/C1=C/C(=O)O[C@@H]2C[C@@H](CC[C@H](C)/C=C\C=C\CC1)O[C@@](O)([C@@H]1CSC(=O)N1Cc1ccccc1)C2 | MTT | 72 h | 0.63 µM
COc1c2ccoc2cc2oc(=O)ccc12 | WST-1 | 48 h | 34.5 µM
C=C(C)C(=O)O[C@H]1CC2=C[C@@H](C/C(C)=C/[C@H]3OC(=O)C(=C)[C@H]13)OC2=O | MTT | 24 h | 2.3 µM
C/C1=C/C(=O)O[C@@H]2C[C@@H](CC[C@H](C)/C=C\C=C\CC1)O[C@@](OC(=O)c1ccccc1)([C@@H]1CSC(=O)N1)C2 | MTT | 72 h | 0.52 µM
COc1c2c(cc3c1OCO3)[C@]13C=C[C@H](OC)C[C@@H]1[N@](C2)C[C@H]3OC(=O)c1ccoc1 | WST-1 |  | > 10 µM
O=C(Oc1ccc(Cl)cc1)[c-]1cccc1.[Fe+2].c1cc[cH-]c1 | MTT | 72 h | 33 µM
C[C@]12C[C@@H](O)[C@H]3[C@@H](CC[C@]4(O)C[C@@H](O)C[C@@H](O)[C@]34CO)[C@@]1(O)CC[C@@H]2c1cn(Cc2ccccc2)nn1 | resazurin | 72 h | > 100 µM
O=C(Oc1ccc(-n2cccc2)cc1)[c-]1cccc1.[Fe+2].c1cc[cH-]c1 | MTT | 72 h | 1.4 µM
C/C1=C/C(=O)O[C@@H]2C[C@@H](CC[C@H](C)/C=C\C=C\CC1)O[C@@](O)([C@@H]1CSC(=O)N1CO)C2 | MTT | 72 h | 0.12 µM
O=C(O)CCCc1ccc(N(CCCl)CCCl)cc1 | CCK-8 | 48 h | 38.5 µM
CO[C@]1([C@@H]2CSC(=O)N2C2CCCC2)C[C@H]2C[C@@H](CC[C@H](C)/C=C\C=C\CC/C(C)=C\C(=O)O2)O1 | MTT | 72 h | 5.3 µM
N.N.[Cl][Pt][Cl] | MTT | 48 h | 14.2 µM
CO[C@]1([C@@H]2CSC(=O)N2CCCO)C[C@H]2C[C@@H](CC[C@H](C)/C=C\C=C\CC/C(C)=C\C(=O)O2)O1 | MTT | 72 h | 19.2 µM
C[C@@H]1O[C@@H](O[C@H]2C[C@@H](O)[C@]3(CO)[C@H]4[C@H](O)C[C@]5(C)[C@@H](C6=CC(=O)OC6)CC[C@]5(O)[C@@H]4CC[C@]3(O)C2)[C@H](O)[C@H](O)[C@H]1O | resazurin | 72 h | 0.053 µM
N.N.[Cl][Pt][Cl] | SRB | 48 h | 9.6 µM
